Tests used:
[1] = biological target: T1, Fe(3+)-Zn(2+) purple acid phosphatase (Phaseolus vulgaris) (UniProt P80366); assay: Competitive inhibition of red kidney bean PAP using pNPP as substrate by UV-vis spectrophotometric analysis
T1 sequence (whole entry): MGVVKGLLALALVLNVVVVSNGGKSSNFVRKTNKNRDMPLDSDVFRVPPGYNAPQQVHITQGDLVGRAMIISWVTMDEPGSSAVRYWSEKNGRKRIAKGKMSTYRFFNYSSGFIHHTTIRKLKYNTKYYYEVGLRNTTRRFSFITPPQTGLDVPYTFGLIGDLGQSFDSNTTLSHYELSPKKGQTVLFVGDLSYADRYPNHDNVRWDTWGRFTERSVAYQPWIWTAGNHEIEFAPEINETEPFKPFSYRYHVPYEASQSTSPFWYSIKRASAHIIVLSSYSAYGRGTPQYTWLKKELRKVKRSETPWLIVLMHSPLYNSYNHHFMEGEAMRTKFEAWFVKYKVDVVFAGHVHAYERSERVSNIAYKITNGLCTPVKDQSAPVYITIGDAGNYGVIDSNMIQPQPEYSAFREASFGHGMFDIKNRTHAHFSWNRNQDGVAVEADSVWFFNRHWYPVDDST
Summary of the method: (§1)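 Red kidney bean (Phaseolus vulgaris) PAP purified from the beans and used at 7.4 nM. Assays ran at pH 4.9 in 0.1 M sodium acetate with 25% DMSO, at 25 °C. Substrate was pNPP at 1, 3, 5, 7.5, 10 and 12.5 mM, with inhibitor at 50–300 μM. Product formation was read at 405 nm. Kic and Kiuc came from non-linear regression to the general inhibition equation.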

Sus scrofa = organism: Sus scrofa; assay: Uncompetitive inhibition of fully reduced pig PAP using pNPP as substrate by UV-vis spectrophotometric analysis
Summary of the method: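 Pig PAP purified from the uterine fluid of a pregnant sow. Assays ran at pH 4.9 in 0.1 M sodium acetate with 25% DMSO, at 25 °C. pNPP was 1–12.5 mM (six levels) and inhibitor 50–300 μM. Rates were read at 405 nm. Kiuc came from a general inhibition equation fit.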

[2] = biological target: T1, Fe(3+)-Zn(2+) purple acid phosphatase (Phaseolus vulgaris); assay: Uncompetitive inhibition of red kidney bean PAP using pNPP as substrate by UV-vis spectrophotometric analysis; summary of the method: as §1
[3] = biological target: T2, Fe(3+)-Zn(2+) purple acid phosphatase (Phaseolus vulgaris, UniProt P80366); assay: Inhibition of red kidney bean PAP
T2 sequence (P80366 whole entry): T1 sequence (whole entry)
Summary of the method: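 PAP purified from Phaseolus vulgaris beans, used at 7.4 nM in 0.1 M sodium acetate pH 4.9 with 25% DMSO at 25 °C. pNPP substrate at 1, 3, 5, 7.5, 10 and 12.5 mM, inhibitor 50–300 μM. Product formation read at 405 nm. Kic and Kiuc came from a non-linear regression to the general inhibition equation.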

[4] = Inhibition of pig PAP; design: species or system Sus scrofa

Row | Ki [3] [µM] | Ki [4] [µM] | Compound | Kic [1] [µM] | Kiuc (Sus scrofa) [µM] | Kiuc [2] [µM]
1 | – | – | Cc1ccc(Cn2cc(C(=O)O)nn2)cc1 | 951 | 76 | –
2 | – | – | O=C(O)c1cn(Cc2ccc(Cl)cc2)nn1 | 1070 | 103 | –
3 | – | – | O=C(O)c1cn(Cc2ccccc2)nn1 | – | 23 | 963
4 | – | – | O=C(O)c1cn(Cc2cccc3ccccc23)nn1 | 2280 | 184 | –
5 | – | – | O=C(O)c1cn(Cc2ccccc2Cl)nn1 | 438 | 276 | –
6 | – | – | COc1ccc(Cn2cc(C(=O)O)nn2)cc1 | – | 48 | –
7 | 30 | 40 | VANADATE ION | – | – | –
8 | 340 | 42 | CC(=O)c1sc(C)nc1-c1ccc(C)cc1 | – | – | –
9 | 2000 | 2000 | O=P(O)(O)O [PHOSPHORIC ACID] | – | – | –

— ChEMBL document CHEMBL4368889, “Synthesis and evaluation of novel purple acid phosphatase inhibitors” (Medchemcomm, 2019)
